Drawing on ChEMBL document CHEMBL3098075, “Lipoic acid analogs with enhanced pharmacological activity” (2014), this text covers Activity for 24 compounds.

The test system of the test is Rattus norvegicus. Description: Cardioprotective activity in Sprague-Dawley rat model of myocardial ischemia-reperfusion injury assessed as reduction in MI/AR ratio at 1 to 10 mg/kg, iv bolus administered 15 mins prior to 30 mins LCX ligation by TTC staining-based fluorescence microscopy relative to placebo control. It is filed as functional, Myocardium. Set-up: scale not given: the % may be the effect or the level left. The note with it: dose mg/kg 1-10. The procedure, abridged:
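Anaesthetised animals underwent thoracotomy and pericardotomy, then LCX coronary ligation for 30 min followed by reperfusion. Agent was given in isotonic saline (pH-neutralised with NaOH, 285 mOsm), 1 mL/kg, before ligation. Fluorescent microspheres injected into the LV cavity during ischemia marked the area at risk. Hearts were excised after 24 h and cut into five 2 mm slices stained with 1% TTC. The MI/AR ratio was compared with placebo by Student's t-test.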

Residues, ends and D or L forms follow the SMILES beside them.

For the compound `O=C(CCCC[C@@H]1CCSS1)Nc1ccc(S(=O)(=O)O)cc1`, the Activity is on record as 44%.

With `O=C(O)CN(CC(=O)O)C(=O)CCCC[C@@H]1CCSS1`, the Activity worked out at 21%. With `O=C(CCCC[C@@H]1CCSS1)NCCS(=O)(=O)O`, the Activity was 45%.

On to `CC(=O)N[C@@H](CCC(=O)O)C(=O)N[C@@H](C)C(=O)N[C@@H](CCC(=O)O)C(=O)N[C@@H](C)C(=O)O` (Ac-EAEA-OH), for which the Activity stood at 23%. With `CC(=O)N[C@@H](CCC(=O)O)C(=O)N[C@@H](C)C(=O)O` (Ac-Glu-Ala-OH) the figure was 23%; with `C[C@H](NC(=O)[C@H](Cc1ccc(O)cc1)NC(=O)CCCC[C@@H]1CCSS1)C(=O)O`, 31%; with `C[C@H](NC(=O)CCCC[C@@H]1CCSS1)C(=O)N[C@@H](CCC(=O)O)C(=O)O`, 24%. With `O=C(CCCC[C@@H]1CCSS1)Nc1cccc(S(=O)(=O)O)c1` the figure was 33%; with `NC(=O)CC[C@H](NC(=O)CCCC[C@@H]1CCSS1)C(=O)NCC(=O)O`, 17%; with `O=C(O)CC[C@H](NC(=O)CCCC[C@@H]1CCSS1)C(=O)NCCS(=O)(=O)O`, 33%. For the compound `O=C(O)CCCC[C@@H]1CCSS1` [THIOCTIC ACID], the Activity is 19%. With `O=C(CCCC[C@@H]1CCSS1)NCCOS(=O)(=O)O` the figure was 30%.

In the case of `C[C@H](NC(=O)[C@H](CCC(=O)O)NC(=O)CCCC[C@@H]1CCSS1)C(=O)O` [CMX-2043], the Activity was 31%. Then `O=C(CCCC[C@@H]1CCSS1)NCCOP(=O)(O)O`, with 47%. With Ac-EAEAEGA-OH the figure was 17%.

On to `O=C(CCCC[C@@H]1CCSS1)N[C@@H](CS(=O)(=O)O)C(=O)O`, for which the Activity worked out at 30%. With `O=C(CCCC[C@@H]1CCSS1)NCCP(=O)(O)O` the figure was 53%; with `O=C(CCCC[C@@H]1CCSS1)NC(CF)C(=O)O` (some centres undefined), 10%; with `O=C(O)CNC(=O)[C@H](CC(=O)O)NC(=O)CCCC[C@@H]1CCSS1`, 28%. `O=C(O)CC[C@H](NC(=O)CCCC[C@@H]1CCSS1)C(=O)O`: the Activity is recorded as 33%. For `O=C(CCCC[C@@H]1CCSS1)N[C@@H](Cc1ccc(C(=O)O)cc1)C(=O)O`, the Activity amounted to 26%. `O=C(CCCC[C@@H]1CCSS1)Nc1ccc(C(=O)O)cc1`: the Activity came out at 22%. Take `O=C(CCCC[C@@H]1CCSS1)N[C@@H](Cc1ccc(O)cc1)C(=O)O`: the Activity was 29%.

As to `O=C(O)CCNC(=O)CCCC[C@@H]1CCSS1`, the Activity is listed as 39%.
